Source: PMC2948583 (Journal of proteome research, 2010)

Legend:
whole saliva proteases = assay: Proteolysis of purified statherin in pooled whole saliva; assay type: in vitro ADME, human; conditions: WS boiled to abolish protease activities; statherin 400 µg/ml; 37°C; RP-HPLC
Summary of the method: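 Pooled Parafilm-stimulated whole saliva from four healthy donors, boiled to abolish protease activity. Statherin, purified from parotid secretion by zinc precipitation and RP-HPLC, added to 400 µg/ml final. Incubated at 37°C and sampled at 0, 10, 30, 60 and 90 min. Aliquots boiled 10 min, diluted in 0.1% TFA, and run on analytical C-18 RP-HPLC (0–55% buffer B over 74 min). Intact statherin peak integrated.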

[1] = tested on: whole saliva supernatant proteases; assay: Proteolysis of purified statherin in pooled whole saliva supernatant; assay type: in vitro ADME, human; conditions: WSS boiled to abolish protease activities; statherin 400 µg/ml; 37°C; RP-HPLC
Summary of the method: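 Supernatant from pooled stimulated whole saliva (14,000 × g, 20 min, 4°C), boiled to abolish protease activity. Parotid-derived purified statherin added to 400 µg/ml final. Incubated at 37°C and sampled at 0, 1, 3, 5 and 7 h. Aliquots boiled 10 min, diluted in 0.1% TFA, and analysed by analytical C-18 RP-HPLC (0–55% of 80% acetonitrile/0.1% TFA over 74 min). Intact statherin peak area integrated.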

For “statherin (DSSEEKFLRRIGRFGYGYGPYQPVPEQPLYPQPYQPQYQQYTF; UniProt P02808 20-62, looked up)”, the “Stability of statherin in boiled WS (control)” value (whole saliva proteases) was “remained intact” and the “Stability of statherin in boiled WSS (control)” value [1] was “remained intact”.
